Experimental data published in paper PMC2755634 (Clinical cancer research : an official journal of the …, 2009).
pIC50: −log10 of the molar value.

Assays:
[1] = test system: CYP1A1, CYP1A2, CYP1B1 (EROD activity); test: EROD activity in intact HepG2 cells; format: cell-based, human; settings: 24 hours; for inhibition of TCDD (PAH)-induced EROD activity: 50 μM compound + 250 pmol TCDD; for induction of EROD activity: 50 μM compound alone
[2] = test system: CYP1A1 heterogeneous nuclear RNA (hnCYP1A1); test: CYP1A1 gene transcription rate; settings: HepG2; co-treatment with 250 pmol TCDD or 1 μM DMBA
[3] = rats; cited from earlier work
[4] = target: T1, aryl hydrocarbon receptor (AhR) (Homo sapiens, UniProt P35869); test: Chromatin immunoprecipitation; settings: HepG2; 50 μM compound + 10 nmol TCDD; 90 minutes; TCDD alone 6.2-fold
T1 sequence (P35869 11-848): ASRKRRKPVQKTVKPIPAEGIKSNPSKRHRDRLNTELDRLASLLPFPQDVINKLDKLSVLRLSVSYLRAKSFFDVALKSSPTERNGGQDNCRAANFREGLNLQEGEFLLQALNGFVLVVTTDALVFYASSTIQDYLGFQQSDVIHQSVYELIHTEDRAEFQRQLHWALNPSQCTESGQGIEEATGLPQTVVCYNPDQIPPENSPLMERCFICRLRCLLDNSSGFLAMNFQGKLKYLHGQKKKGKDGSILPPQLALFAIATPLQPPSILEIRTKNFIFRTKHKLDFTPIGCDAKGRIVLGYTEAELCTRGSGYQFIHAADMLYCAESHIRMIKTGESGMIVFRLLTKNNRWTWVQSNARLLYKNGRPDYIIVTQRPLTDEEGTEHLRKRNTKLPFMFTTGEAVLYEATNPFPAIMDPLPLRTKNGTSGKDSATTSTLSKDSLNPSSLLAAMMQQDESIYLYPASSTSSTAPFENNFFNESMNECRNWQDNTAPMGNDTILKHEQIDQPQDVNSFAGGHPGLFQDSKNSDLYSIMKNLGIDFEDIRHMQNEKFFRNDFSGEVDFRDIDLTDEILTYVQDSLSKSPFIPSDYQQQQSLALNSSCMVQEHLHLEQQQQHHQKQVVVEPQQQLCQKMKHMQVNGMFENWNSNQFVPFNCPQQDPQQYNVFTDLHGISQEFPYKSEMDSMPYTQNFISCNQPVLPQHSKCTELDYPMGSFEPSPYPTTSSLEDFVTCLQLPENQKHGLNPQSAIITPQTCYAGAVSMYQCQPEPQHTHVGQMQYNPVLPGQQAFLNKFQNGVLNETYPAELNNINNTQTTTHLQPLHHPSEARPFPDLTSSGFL

CYP1A2 mRNA [5] = test: CYP1A2 mRNA expression by RT-PCR in HepG2 cells; settings: co-treatment with 250 pmol TCDD or 1 μM DMBA, 24 hours
CYP1B1 mRNA [6] = test: CYP1B1 mRNA expression by RT-PCR in LS180 cells; settings: 24 hours; for effect on TCDD- and DMBA-induced CYP1B1 mRNA expression: co-treatment with 250 pmol TCDD or 1 μM DMBA
LS180 cells = test: MTT cell viability assay; format: cell-based, human; settings: 0−100 μM, data not shown
Outline: (§1)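 Viability was read as MTT tetrazolium reduction in confluent HepG2 (RPMI 1640) or LS180 (Eagle's MEM with Earle's balanced salts) cells at 37 °C, 5% CO2. Test compound was given at 0–100 µmol/L from DMSO stock; final DMSO ≤0.1%.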

HepG2 cells = test: MTT cell viability assay; format: cell-based, human; settings: 0−100 μM, data not shown
Outline: as §1

CYP1A2 mRNA [7] = test: CYP1A2 mRNA expression by RT-PCR in LS180 cells; settings: co-treatment with 250 pmol TCDD or 1 μM DMBA, 24 hours
CYP1A1 mRNA [8] = test: CYP1A1 mRNA expression by RT-PCR in LS180 cells; settings: co-treatment with 250 pmol TCDD or 1 μM DMBA, 24 hours
CYP1A1 mRNA [9] = test: CYP1A1 mRNA expression by RT-PCR in HepG2 cells; settings: co-treatment with 250 pmol TCDD or 1 μM DMBA, 24 hours
CYP1B1 mRNA [10] = test: CYP1B1 mRNA expression by RT-PCR in HepG2 cells; settings: 24 hours; for effect on TCDD- and DMBA-induced CYP1B1 mRNA expression: co-treatment with 250 pmol TCDD or 1 μM DMBA
CYP1A1 = target: T2, CYP1A1 (Homo sapiens, UniProt P04798); test: Recombinant CYP1A1 Supersomes EROD activity; format: biochemical; settings: for change of Vmax with increasing compound concentration / nature of CYP1A1 inhibition (Michaelis-Menten kinetic analysis): recombinant CYP1A1 Supersomes
T2 sequence (P04798 1-512): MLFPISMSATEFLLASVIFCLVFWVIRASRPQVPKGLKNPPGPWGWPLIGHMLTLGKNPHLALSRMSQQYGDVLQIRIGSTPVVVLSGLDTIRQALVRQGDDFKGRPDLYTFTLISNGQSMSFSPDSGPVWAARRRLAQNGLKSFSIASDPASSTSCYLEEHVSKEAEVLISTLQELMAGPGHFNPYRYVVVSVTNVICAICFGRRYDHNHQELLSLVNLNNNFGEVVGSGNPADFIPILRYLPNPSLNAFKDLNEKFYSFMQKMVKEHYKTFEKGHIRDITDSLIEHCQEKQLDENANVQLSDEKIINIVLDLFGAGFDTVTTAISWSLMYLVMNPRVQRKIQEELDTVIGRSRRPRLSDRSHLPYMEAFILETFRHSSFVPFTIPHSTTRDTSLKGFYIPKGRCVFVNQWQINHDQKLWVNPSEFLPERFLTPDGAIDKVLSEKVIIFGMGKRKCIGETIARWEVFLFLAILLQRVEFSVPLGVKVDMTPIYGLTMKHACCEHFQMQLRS

phase II genes = test: Phase II gene expression; format: cell-based, human; settings: RT-PCR
CYP1B1 = target: T3, CYP1B1 (Homo sapiens, UniProt Q16678); test: Recombinant CYP1B1 Supersomes EROD activity; format: biochemical
T3 sequence (Q16678 1-543): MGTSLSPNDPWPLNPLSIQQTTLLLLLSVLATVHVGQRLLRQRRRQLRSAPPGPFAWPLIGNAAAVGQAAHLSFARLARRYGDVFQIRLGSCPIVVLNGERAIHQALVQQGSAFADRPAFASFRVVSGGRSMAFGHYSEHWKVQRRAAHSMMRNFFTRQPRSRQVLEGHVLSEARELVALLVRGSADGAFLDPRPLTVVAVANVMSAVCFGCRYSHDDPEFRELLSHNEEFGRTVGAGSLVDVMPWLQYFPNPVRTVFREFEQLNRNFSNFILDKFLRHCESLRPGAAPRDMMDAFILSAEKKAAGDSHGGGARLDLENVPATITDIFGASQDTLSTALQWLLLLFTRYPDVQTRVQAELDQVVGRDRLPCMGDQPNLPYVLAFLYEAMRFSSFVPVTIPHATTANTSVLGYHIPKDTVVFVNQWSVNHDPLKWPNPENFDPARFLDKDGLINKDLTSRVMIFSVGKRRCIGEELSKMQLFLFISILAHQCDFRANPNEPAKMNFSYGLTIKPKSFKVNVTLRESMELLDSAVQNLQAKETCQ

G6PD mRNA = G6PD mRNA expression by RT-PCR in HepG2 cells; format: cell-based, human; settings: 50 μM, 24 hours, over 18S RNA control
CYP1A2 = target: T4, CYP1A2 (Homo sapiens, UniProt P05177); test: Recombinant CYP1A2 Supersomes EROD activity; format: biochemical
T4 sequence (P05177 1-516): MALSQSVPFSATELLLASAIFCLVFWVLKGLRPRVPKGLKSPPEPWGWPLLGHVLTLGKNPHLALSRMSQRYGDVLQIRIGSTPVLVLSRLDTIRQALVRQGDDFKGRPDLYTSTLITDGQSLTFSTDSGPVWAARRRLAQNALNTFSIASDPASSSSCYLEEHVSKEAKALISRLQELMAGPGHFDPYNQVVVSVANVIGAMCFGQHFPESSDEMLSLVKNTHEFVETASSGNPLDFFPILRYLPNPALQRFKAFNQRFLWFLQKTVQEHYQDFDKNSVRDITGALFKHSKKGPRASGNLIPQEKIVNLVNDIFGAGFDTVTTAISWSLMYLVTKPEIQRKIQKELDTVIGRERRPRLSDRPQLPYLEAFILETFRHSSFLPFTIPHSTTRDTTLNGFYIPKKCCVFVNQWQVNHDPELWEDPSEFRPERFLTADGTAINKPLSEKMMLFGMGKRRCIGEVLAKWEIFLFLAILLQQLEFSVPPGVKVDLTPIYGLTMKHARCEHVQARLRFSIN

[11] = test system: catalase and glutathione reductase; settings: 25 μM; cited from earlier work
[12] = test system: CYP1A1 heterogeneous nuclear RNA (hnCYP1A1)

With `O=C(Cc1ccccc1Nc1c(Cl)cccc1Cl)Oc1ccc(-c2cc(=S)ss2)cc1` [ACS 15, 2-[(2,6-dichlorophenyl)amino]benzeneacetic acid 4-(3H-1,2,dithiol-3-thione-5-yl)phenyl ester] as the compound, how does the “inhibition of TCDD (PAH)-induced EROD activity” value (“inhibition of TCDD” for short) [1] read?
The value was “inhibited”.

What about the “effect on TCDD- and DMBA-stimulated hnCYP1A1 expression” value [2] of the same compound?
Its value is “abrogated the stimulatory effects”.

What about the “less gastro-intestinal damage than diclofenac” value [3] of the same compound?
The value was > 90%.

What about the “level of activated AhR on co-treatment with TCDD (ChIP)” value [4] of the same compound?
Its value is 2.6 fold.

What about the “effect on TCDD- and DMBA-induced CYP1A2 mRNA expression” value (CYP1A2 mRNA [5]) of the same compound?
The value was “inhibited in a concentration-dependent manner”.

And the “effect on TCDD- and DMBA-induced CYP1B1 mRNA expression” value (CYP1B1 mRNA [6])?
Its value is “inhibited in a concentration-dependent manner”.

What about the “cell viability (MTT)” value (LS180 cells) of the same compound?
Its value is “non-toxic”.

What about the “cell viability (MTT)” value (HepG2 cells) of the same compound?
The value was “non-toxic”.

And the “effect on TCDD- and DMBA-induced CYP1A2 mRNA expression” value (CYP1A2 mRNA [7])?
Its value is “inhibited in a concentration-dependent manner”.

And the “effect on TCDD- and DMBA-induced CYP1A1 mRNA expression” value (CYP1A1 mRNA [8])?
Its value is “inhibited in a concentration-dependent manner”.

And the “effect on TCDD- and DMBA-induced CYP1A1 mRNA expression” value (CYP1A1 mRNA [9])?
The value was “inhibited in a concentration-dependent manner”.

And the “effect on TCDD- and DMBA-induced CYP1B1 mRNA expression” value (CYP1B1 mRNA [10])?
Its value is “inhibited in a concentration-dependent manner”.

What about the “change of Vmax with increasing compound concentration” value (CYP1A1) of the same compound?
Its value is “unchanged”.

What about the “nature of CYP1A1 inhibition (Michaelis-Menten kinetic analysis)” value (CYP1A1) of the same compound?
Its value is “competitive”.

What about the “effect on phase II gene expression” value (phase II genes) of the same compound?
Its value is “No significant increases”.

With `CC1=C(CC(=O)Oc2ccc(-c3cc(=S)ss3)cc2)c2cc(F)ccc2/C1=C\c1ccc([S+](C)[O-])cc1` (stereo not shown) [ACS 18, (Z)-5-Fluoro-2-methyl-1-[[4-(methylsulfinyl)phenyl]-methylene]-1H-indene-3-acetic acid 4-(5-thioxo-5H-[1,2]dithiol-3-yl)-phenyl ester] as the compound, how does the pIC50 (CYP1B1) read?
The pIC50 was 6.64.

And the “increase in G6PD mRNA expression” value (G6PD mRNA)?
The value was 1.5 fold.

And the “inhibition of TCDD” value [1]?
The value was “inhibited”.

What about the “induction of EROD activity” value [1] of the same compound?
The value was 0.46 +/− 0.01 pmoles/min/well.

And the “effect on TCDD- and DMBA-stimulated hnCYP1A1 expression” value [2]?
The value was “similar”.

What about the “effect on TCDD- and DMBA-induced CYP1A2 mRNA expression” value (CYP1A2 mRNA [5]) of the same compound?
The value was “similar”.

And the “effect on TCDD- and DMBA-induced CYP1B1 mRNA expression” value (CYP1B1 mRNA [6])?
The value was “similar”.

What about the pIC50 (CYP1A2) of the same compound?
Its pIC50 is 5.51.

What about the “cell viability (MTT)” value (LS180 cells) of the same compound?
The value was “non-toxic”.

What about the “cell viability (MTT)” value (HepG2 cells) of the same compound?
Its value is “non-toxic”.

And the “effect on TCDD- and DMBA-induced CYP1A2 mRNA expression” value (CYP1A2 mRNA [7])?
Its value is “similar”.

And the “effect on TCDD- and DMBA-induced CYP1A1 mRNA expression” value (CYP1A1 mRNA [8])?
Its value is “similar”.

And the “effect on TCDD- and DMBA-induced CYP1A1 mRNA expression” value (CYP1A1 mRNA [9])?
Its value is “similar”.

What about the “effect on TCDD- and DMBA-induced CYP1B1 mRNA expression” value (CYP1B1 mRNA [10]) of the same compound?
Its value is “similar”.

What about the pIC50 (CYP1A1) of the same compound?
Its pIC50 is 7.40.

What about the “change of Vmax with increasing compound concentration” value (CYP1A1) of the same compound?
The value was “unchanged”.

And the “nature of CYP1A1 inhibition (Michaelis-Menten kinetic analysis)” value (CYP1A1)?
The value was “competitive”.

For `COc1ccc(-c2cc(=S)ss2)cc1` [ADT, 5-[p-methoxyphenyl]-1,2-dithiole-3-thione], which “increases in the phase II enzymes catalase and glutathione reductase” value [11] is on record?
The value was “less than 2 fold”.

For `Cc1c2ccccc2c(C)c2c1ccc1ccccc12` [DMBA], which “fold increase in hnCYP1A1 expression over DMSO control levels” value [12] is on record?
Its value is 12 fold.

And the “fold increase in CYP1B1 mRNA expression compared to DMSO controls” value (CYP1B1 mRNA [6]; TCDD 250 pmol, DMBA 1 μM)?
The value was 2.5 fold.

And the “fold increase in CYP1B1 mRNA expression compared to DMSO controls” value (CYP1B1 mRNA [10]; TCDD 250 pmol, DMBA 1 μM)?
The value was 8.4 fold.

For `[Na+].[SH-]` [NaHS], which “inhibition of TCDD” value [1] is on record?
Its value is “not inhibited”.

Which “inhibition of TCDD” value [1] does the source give for `O=C(O)Cc1ccccc1Nc1c(Cl)cccc1Cl` [diclofenac] here?
Its value is “not inhibited”.

For `CC1=C(CC(=O)O)c2cc(F)ccc2/C1=C\c1ccc([S+](C)[O-])cc1` (stereo not shown) [sulindac], which “inhibition of TCDD” value [1] is on record?
The value was “not inhibited”.

What about the “induction of EROD activity” value [1] of the same compound?
The value was 4.45 +/− 0.09 pmoles/min/well.
